Like-named read-outs stand apart in the source and are kept apart here.
How the values were obtained:
DENV2 = experiment: Viral plaque reduction assay, DENV2 in A549 cells; format: cell-based; settings: read-out: EC50-DN2 (A549)
ZIKV [1] = experiment: Viral titer reduction assay, ZIKV in A549 cells; format: cell-based, Zika virus
Method in brief: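 ZIKV infection of human A549 lung carcinoma cells with test compound over a dose range. Virus titre reduction measured, run in triplicate. EC50 obtained by nonlinear regression fit of the dose–response curve.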

viral NS3 protease = viral NS3 protease (Dengue virus type 2, UniProt P29990); experiment: Protein thermal shift assay; format: binding; settings: PTSA
MBP-NS3 Y23A = MBP-NS3 Y23A (Dengue virus type 2, UniProt P29990, Y1498A); format: binding, DENV2; settings: Y23A vs WT
MBP-NS3 F46A = MBP-NS3 F46A (Dengue virus type 2, UniProt P29990, F1521A); format: binding, DENV2; settings: F46A vs WT
MBP-NS3 L58A = MBP-NS3 L58A (Dengue virus type 2, UniProt P29990, L1533A); experiment: SPR binding to MBP-NS3 mutant L58A; design: species or system DENV2; settings: L58A vs WT
MBP-NS3 H60A = MBP-NS3 H60A (Dengue virus type 2, UniProt P29990, H1535A); format: binding, DENV2; settings: H60A vs WT
ZIKV [2] = experiment: qRT-PCR of viral RNA from ZIKV-infected A549 cells; format: cell-based, Zika virus
ZIKV [3] = experiment: Immunofluorescence assay; format: cell-based, Zika virus; settings: IFA, anti-E 4G2, A549 cells
Method in brief: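 ZIKV-infected cells treated with test compound or DMSO. Viral E protein detected with mouse monoclonal pan-flavivirus anti-E 4G2 and a DyLight 488 goat anti-mouse IgG secondary. Nuclei counterstained with Hoechst.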

ZIKV [4] = experiment: ZIKV inhibition in human neural progenitor cells; format: cell-based, Zika virus; settings: human iPSC-derived neural progenitor cells, IFA and qRT-PCR
ZIKV [5] = experiment: ZIKV infection of 3D mini-brain organoids; format: cell-based, Zika virus; settings: 1.5 μM
3D organoids = experiment: Toxicity on 3D mini-brain organoids; format: cell-based, human; settings: 1.5 μM
[6] = Repeated oral dosing toxicity in mice; format: in vivo, mouse; settings: repeated oral dosing 40 mg/kg/day for 7 days, N = 6
ZIKV [7] = experiment: Time of addition experiment, ZIKV titer by plaque forming assay; format: cell-based, Zika virus; settings: 0.75 μM added at time points postinfection, titers at 48 h
ZIKV NS3 = experiment: Western blot of ZIKV NS3 and polyprotein precursor in infected A549 cells; format: cell-based, Zika virus; settings: A549, MOI 0.1, 48 h
Method in brief: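 Preseeded A549 cells were treated with a dose series of test compound or DMSO and infected with ZIKV at MOI 0.1. At 48 h post-infection, cells were washed, harvested, given protease inhibitor cocktail and lysed in SDS-PAGE loading buffer (95 °C, 10 min). Blots were probed with anti-ZIKV NS3 and anti-GAPDH. PP and NS3 band intensities were normalised to GAPDH, N = 3.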

MBP-NS3 I25A = settings: I25A vs WT
WST-8 cell proliferation = settings: human
DENV2 NS2B–NS3 protease = DENV2 NS2B–NS3 protease (Dengue virus type 2, UniProt P29990); experiment: NS2B–NS3 protease inhibition assay; format: biochemical
DENV2 replicon = DENV2 replicon assay; format: cell-based; settings: Dengue virus, DENV2, BHK-21, 48 h, read-out: EC50-DN2 (DENV2 replicon cell line)
ZIKV [8] = experiment: ZIKV viremia mouse model; format: in vivo, Zika virus; settings: data not shown
A549 cells = experiment: WST-8 cell proliferation; settings: read-out: CC50 (A549); cell viability, A549 cells, 48 h
[9] = Zika virus, A549, read-out: EC50-ZK (A549)
[10] = virus production, A549 cells, 48 h postinfection
[11] = read-out: EC50-ZK (A549), virus production, A549 cells

**Q.** For `O=C(Nc1ccc([N+](=O)[O-])cc1Cl)c1cccc([N+](=O)[O-])c1O` [JMX0207, N-(2-Chloro-4-nitrophenyl)-2-hydroxy-3-nitrobenzamide], which EC50 (DENV2; Dengue virus, DENV2, A549, 48 h) is on record?
**A.** 0.31 µM

**Q.** What about the EC50 (ZIKV [1]; [9]) of the same molecule?
**A.** 0.3 µM

**Q.** And the “increase in Tm of the viral protein” value (viral NS3 protease)?
**A.** 0.75 °C

**Q.** And the “effect of mutation on binding affinity” value (MBP-NS3 Y23A)?
**A.** do not have any effect

**Q.** And the “effect of mutation on binding affinity” value (MBP-NS3 F46A)?
**A.** do not have any effect

**Q.** And the “effect of mutation on binding” value (MBP-NS3 L58A)?
**A.** abolished the binding

**Q.** And the “reduction of binding affinity by mutation” value (MBP-NS3 H60A)?
**A.** 2- to 3 fold

**Q.** And the “ZIKV RNA copy number” value (ZIKV [2])?
**A.** significantly reduced the ZIKV RNA copy number in a dose-dependent manner

**Q.** And the ZIKV antigen production (ZIKV [3])?
**A.** greatly reduced ZIKV antigen production

**Q.** And the “ZIKV protein expression and RNA synthesis in HNPCs” value (ZIKV [4])?
**A.** effectively inhibited

**Q.** What about the “ZIKV production from 3D organoids” value (ZIKV [5]; PFU assay, 5 dpi) of the same molecule?
**A.** significantly inhibited

**Q.** What about the “protection of organoid slices from ZIKV infection (immunostaining)” value (ZIKV [5]; ZIKV PRVABC59, anti-E 4G2) of the same molecule?
**A.** nearly completely protected the organoids from ZIKV infection

**Q.** And the “ZIKV infection in the 3D organoid” value (ZIKV [5]; ZIKV-Venus, MOI 1, fluorescence imaging 7 dpi, vs DMSO)?
**A.** completely abolished ZIKV infection

**Q.** What about the “toxic effect on 3D organoids” value (3D organoids) of the same molecule?
**A.** did not have any toxic effect

**Q.** What about the signs of toxicity [6] of the same molecule?
**A.** did not display any sign of toxicity

**Q.** What about the “reduction of ZIKV titer by time of addition” value (ZIKV [7]) of the same molecule?
**A.** equally effective in reducing ZIKV titer even at 24 h postinfection

**Q.** What about the “high MW protein (unprocessed viral polyprotein precursor, PP)” value (ZIKV NS3) of the same molecule?
**A.** dose-dependent increase

**Q.** What about the “viral NS3 protein production” value (ZIKV NS3) of the same molecule?
**A.** dose-dependent reduction

**Q.** And the “reduction of binding affinity by mutation” value (MBP-NS3 I25A)?
**A.** 2- to 3 fold

**Q.** And the CC50 at 48 h (WST-8 cell proliferation)?
**A.** 31.9 µM

**Q.** What does the source list for `O=C(Nc1ccc([N+](=O)[O-])cc1Cl)c1cc(Cl)ccc1O` [Niclosamide, reference compound]?
**A.** IC50 (DENV2 NS2B–NS3 protease): 21.6 µM; EC50 (ZIKV [1]; [9]): 0.48 µM; EC50 (DENV2 replicon): 2 µM; in vivo antiviral efficacy toward ZIKV (ZIKV [8]): did not show appreciable in vivo antiviral efficacy

**Q.** Which results are given for `Nc1ccc(NC(=O)c2cc(Cl)ccc2O)c(Cl)c1` [HJC0129]?
**A.** EC50 (DENV2; [10]): > 30 µM; EC50 (ZIKV [1]; [11]): > 30 µM; CC50 (A549 cells): 176 µM

**Q.** Which EC50 (DENV2; [10]) does the source give for `CN1CCC(Oc2ccc(Cl)cc2C(=O)Nc2ccc([N+](=O)[O-])cc2Cl)CC1` [HJC0381] here?
**A.** 1.2 µM

**Q.** And the EC50 (ZIKV [1]; [11])?
**A.** 3.9 µM

**Q.** And the CC50 (A549 cells)?
**A.** 91.1 µM

**Q.** Which EC50 (DENV2; [10]) does the source give for `O=C(Nc1ccc2c(c1)S(=O)(=O)C=C2)c1cc(Cl)ccc1O` [HJC0149] here?
**A.** 0.9 µM

**Q.** And the EC50 (ZIKV [1]; [11])?
**A.** 1.1 µM

**Q.** What about the CC50 (A549 cells) of the same molecule?
**A.** 241 µM

**Q.** Which EC50 (DENV2; [10]) does the source give for `NCCCOc1ccc(Cl)cc1C(=O)Nc1ccc([N+](=O)[O-])cc1Cl` [HJC0308] here?
**A.** 1.4 µM

**Q.** What about the EC50 (ZIKV [1]; [11]) of the same molecule?
**A.** 6.2 µM

**Q.** And the CC50 (A549 cells)?
**A.** 17.7 µM

**Q.** Which results are given for `CC(=O)Nc1ccc(NC(=O)c2cc(Cl)ccc2O)c(Cl)c1` [HJC0140]?
**A.** EC50 (DENV2; [10]): > 30 µM; EC50 (ZIKV [1]; [11]): > 30 µM

**Q.** For `NCCCCOc1ccc(Cl)cc1C(=O)Nc1ccc([N+](=O)[O-])cc1Cl` [HJC0431], which EC50 (DENV2; [10]) is on record?
**A.** 2.2 µM

**Q.** What about the EC50 (ZIKV [1]; [11]) of the same molecule?
**A.** 0.36 µM

**Q.** And the CC50 (A549 cells)?
**A.** 28.4 µM

**Q.** For `CN1CCN(CCOc2ccc(Cl)cc2C(=O)Nc2ccc([N+](=O)[O-])cc2Cl)CC1` [HJC0365], which EC50 (DENV2; [10]) is on record?
**A.** 6.4 µM

**Q.** And the EC50 (ZIKV [1]; [11])?
**A.** 6 µM

**Q.** And the CC50 (A549 cells)?
**A.** 177 µM

— article PMC7559020 (ACS infectious diseases, 2020)
